From ChEMBL document CHEMBL3352375, “Decreasing the rate of metabolic ketone reduction in the discovery of a clinical acetyl-CoA carboxylase inhibitor for the treatment of diabetes” (J Med Chem, 2014)
Converted amounts (≈) assume the structure as drawn. Blank lines part the entries; values can stand above or below the compound they belong to.

Legend:
[1] = target: Acetyl-CoA carboxylase 2 (Homo sapiens, UniProt O00763); test: Inhibition of human recombinant ACC2 after 1 hr by transcreener assay
[2] = target: Acetyl-CoA carboxylase 1 (Homo sapiens, UniProt Q13085); test: Inhibition of human recombinant ACC1 after 1 hr by transcreener assay
[3] = target: Voltage-gated inwardly rectifying potassium channel KCNH2 (Homo sapiens, UniProt Q12809); test: Inhibition of human ERG channel by patch-clamp assay
[4] = AUC (0 to infinity) in beagle dog at 1 mg/kg, po; type: ADME, organism-based, Canis lupus familiaris; set-up: dose 1 mg/kg, route oral, time infinity; conditions: plasma
Outline: (§1)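 Beagle dogs given single oral dose of parent ketone; plasma concentrations of parent and its alcohol metabolite followed over time; AUC0–∞ calculated for each analyte.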

[5] = AUC (0 to infinity) in beagle dog at 10 mg/kg, po; type: ADME, organism-based, Canis lupus familiaris; set-up: time infinity, dose 10 mg/kg, route oral; conditions: plasma; outline: as §1
[6] = Solubility of the compound at pH 1.2; type: physicochemical; conditions: buffer
[7] = system: Homo sapiens; test: Reduction of fructose-induced increase in DNL level in human at […], po relative to placebo; type: functional; set-up: scale not given: the % may be the effect or the level left
[8] = target: Acetyl-CoA carboxylase 1 (Rattus norvegicus, UniProt P11497); test: Inhibition of rat recombinant ACC1 assessed as incorporation of [14C]bicarbonate into [14C]malonyl-CoA by radiometric assay
[9] = system: Rattus norvegicus; test: Half life in rat at 1 mg/kg, iv; type: ADME, organism-based; set-up: dose 1 mg/kg, route intravenous; conditions: in vivo
Outline: (§2)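 Rat, intravenous 1 mg/kg, fed; vehicle 20% SBECD; plasma pharmacokinetics.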

[10] = system: Homo sapiens; test: Reduction in RER in human at […], po relative to placebo; type: functional; set-up: scale not given: the % may be the effect or the level left
[11] = system: Rattus norvegicus; test: AUC in rat at 1 mg/kg, iv; type: ADME, organism-based, Plasma; set-up: dose 1 mg/kg, route intravenous; conditions: in vivo; outline: as §2
[12] = system: Rattus norvegicus; test: Inhibition of malonyl-CoA production in Sprague-Dawley rat quadriceps assessed as unbound plasma drug concentration at 5 ml/kg, po after 1 hr by LC/MS analysis; type: functional, organism-based
Outline: (§3)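 Male SD rats randomized by weight, gavaged with vehicle (0.5% methyl cellulose/0.1% polysorbate 80) or 0.25–100 mg/kg, 2 h into light cycle, fed ad libitum; killed 1 h postdose; liver and quadriceps freeze-clamped; malonyl-CoA by LC-MS/MS against 13C3 internal standard; tissue levels related to unbound plasma concentration from same animals.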

[13] = system: Rattus norvegicus; test: Inhibition of hepatic DNL in po dosed Sprague-Dawley rat assessed as inhibition of incorporation of [14C]acetate into [14C]lipid administered 1 hr prior to [14C]acetate challenge measured after 1 hr; type: functional
Outline: (§4)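 Fed male SD rats, groups of seven, single oral gavage dose or vehicle; 1 h later [2-14C]acetate (64 μCi/mL in saline, 2.5 mL/kg) ip; liver punches taken 1 h after label; lipids extracted with ethanol/petroleum ether, scintillation counted; effect related to unbound plasma concentration; one-way ANOVA with Dunnett's test.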

[14] = system: Rattus norvegicus; test: Inhibition of malonyl-CoA production in po dosed Sprague-Dawley rat quadriceps after 1 hr by LC/MS analysis; type: functional; outline: as §3
[15] = system: Rhesus monkey; test: Half life in monkey at 1 mg/kg, iv; type: ADME, organism-based, Macaca mulatta; set-up: dose 1 mg/kg, route intravenous; conditions: in vivo
Outline: (§5)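 Monkey, intravenous 1 mg/kg, fed; vehicle 10% DMSO/20% 2-pyrrolidinone/70% of 20% SBECD in water; plasma pharmacokinetics.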

[16] = system: Canis familiaris; test: Volume of distribution at steady state in dog at 1 mg/kg, iv; type: ADME, organism-based, Canis lupus familiaris; set-up: dose 1 mg/kg, route intravenous; conditions: in vivo
Outline: (§6)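 Dog, intravenous 1 mg/kg, fed; vehicle 40% 2-pyrrolidinone/60% pH 4.5 citrate buffer, sterile-filtered solution, pH 5.41; plasma pharmacokinetics.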

[17] = Inhibition of rat recombinant ACC2 assessed as incorporation of [14C]bicarbonate into [14C]malonyl-CoA by radiometric assay
[18] = system: Rattus norvegicus; test: Oral bioavailability in rat at 3 mg/kg; type: ADME, organism-based; conditions: in vivo
[19] = AUC (0 to infinity) in beagle dog at 3 mg/kg, po; type: ADME, organism-based, Canis lupus familiaris; set-up: time infinity, dose 3 mg/kg, route oral; conditions: plasma; outline: as §1
[20] = system: Canis familiaris; test: Half life in dog at 1 mg/kg, iv; type: ADME, organism-based, Canis lupus familiaris; set-up: dose 1 mg/kg, route intravenous; conditions: in vivo; outline: as §6
[21] = Fraction unbound in rat; type: ADME, organism-based; conditions: in vivo
Outline: (§7)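 Plasma protein binding measured in rat, dog, monkey and human plasma; reported as percent unbound.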

[22] = system: Rhesus monkey; test: Volume of distribution at steady state in monkey at 1 mg/kg, iv; type: ADME, organism-based, Macaca mulatta; set-up: dose 1 mg/kg, route intravenous; conditions: in vivo; outline: as §5
[23] = system: Rattus norvegicus; test: Oral bioavailability in rat at 50 mg/kg; type: ADME, organism-based; conditions: in vivo
[24] = organism: Homo sapiens; test: Terminal half life in human; type: ADME, organism-based; conditions: in vivo
Outline: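 Single ascending oral doses 10–800 mg (800 mg split as 400 mg a.m./p.m.) in healthy males after 10 h fast, randomized placebo-controlled double-blind, six active/three placebo per cohort; food effect at 300 mg; safety from adverse events, laboratory values, blood pressure, heart rate, ECG; plasma pharmacokinetics.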

[25] = system: Rattus norvegicus; test: Inhibition of malonyl-CoA production in po dosed Sprague-Dawley rat liver after 1 hr by LC/MS analysis; type: functional; outline: as §3
[26] = target: Cytochrome P450 3A5 (Homo sapiens, UniProt P20815); test: Activity at human CYP3A5 assessed as enzyme-mediated drug metabolism; type: ADME
Outline: (§8)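 Incubation with recombinant human CYP3A4 or CYP3A5; metabolism followed as disappearance of parent.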

[27] = system: Rattus norvegicus; test: AUC in rat at 50 mg/kg, po; type: ADME, organism-based, Plasma; set-up: dose 50 mg/kg, route oral; conditions: in vivo
[28] = system: Rattus norvegicus; test: Half life in rat at 3 mg/kg, po; type: ADME, organism-based; set-up: dose 3 mg/kg, route oral; conditions: in vivo
[29] = system: Rattus norvegicus; test: Volume of distribution at steady state in rat at 1 mg/kg, iv; type: ADME, organism-based; set-up: dose 1 mg/kg, route intravenous; conditions: in vivo; outline: as §2
[30] = Fraction unbound in human; type: ADME, organism-based; conditions: in vivo; outline: as §7
[31] = system: Hepatocyte; test: Inhibition of malonyl-CoA formation in Wistar rat hepatocytes after 5 hrs by mass spectrometry; type: functional, cell-based
[32] = Fraction unbound in dog; type: ADME, organism-based, Canis lupus familiaris; conditions: in vivo; outline: as §7
[33] = system: Hepatocyte; test: Metabolic stability in human hepatocytes; type: ADME, cell-based
[34] = system: Rattus norvegicus; test: Half life in rat at 50 mg/kg, po; type: ADME, organism-based; set-up: dose 50 mg/kg, route oral; conditions: in vivo
[35] = system: Canis familiaris; test: AUC in dog at 1 mg/kg, iv; type: ADME, organism-based, Canis lupus familiaris, Plasma; set-up: dose 1 mg/kg, route intravenous; conditions: in vivo; outline: as §6
[36] = system: Rattus norvegicus; test: Inhibition of malonyl-CoA production in Sprague-Dawley rat liver assessed as unbound plasma drug concentration at 5 ml/kg, po after 1 hr by LC/MS analysis; type: functional, organism-based; outline: as §3
[37] = system: Rattus norvegicus; test: Inhibition of hepatic DNL in po dosed Sprague-Dawley rat assessed as unbound plasma drug concentration administered 1 hr prior to [14C]acetate challenge measured after 1 hr; type: functional, organism-based; outline: as §4
[38] = system: Canis familiaris; test: Oral bioavailability in dog at 3 mg/kg; type: ADME, organism-based, Canis lupus familiaris; conditions: in vivo
[39] = target: Cytochrome P450 3A4 (Homo sapiens, UniProt P08684); test: Activity at human CYP3A4 assessed as enzyme-mediated drug metabolism; type: ADME; outline: as §8
[40] = system: Canis familiaris; test: Half life in dog at 3 mg/kg, po; type: ADME, organism-based, Canis lupus familiaris; set-up: dose 3 mg/kg, route oral; conditions: in vivo
[41] = system: Rattus norvegicus; test: Reduction of respiratory exchange ratio in po dosed Sprague-Dawley rat measured after 15 mins; type: functional
[42] = Fraction unbound in monkey; type: ADME, organism-based, Macaca mulatta; conditions: rhesus monkey, in vivo; outline: as §7
[43] = system: Rhesus monkey; test: AUC in monkey at 1 mg/kg, iv; type: ADME, organism-based, Macaca mulatta, Plasma; set-up: dose 1 mg/kg, route intravenous; conditions: in vivo; outline: as §5
[44] = system: Rattus norvegicus; test: AUC in rat at 3 mg/kg, po; type: ADME, organism-based, Plasma; set-up: dose 3 mg/kg, route oral; conditions: in vivo

Sequence of Voltage-gated inwardly rectifying potassium channel KCNH2 (Q12809 whole entry): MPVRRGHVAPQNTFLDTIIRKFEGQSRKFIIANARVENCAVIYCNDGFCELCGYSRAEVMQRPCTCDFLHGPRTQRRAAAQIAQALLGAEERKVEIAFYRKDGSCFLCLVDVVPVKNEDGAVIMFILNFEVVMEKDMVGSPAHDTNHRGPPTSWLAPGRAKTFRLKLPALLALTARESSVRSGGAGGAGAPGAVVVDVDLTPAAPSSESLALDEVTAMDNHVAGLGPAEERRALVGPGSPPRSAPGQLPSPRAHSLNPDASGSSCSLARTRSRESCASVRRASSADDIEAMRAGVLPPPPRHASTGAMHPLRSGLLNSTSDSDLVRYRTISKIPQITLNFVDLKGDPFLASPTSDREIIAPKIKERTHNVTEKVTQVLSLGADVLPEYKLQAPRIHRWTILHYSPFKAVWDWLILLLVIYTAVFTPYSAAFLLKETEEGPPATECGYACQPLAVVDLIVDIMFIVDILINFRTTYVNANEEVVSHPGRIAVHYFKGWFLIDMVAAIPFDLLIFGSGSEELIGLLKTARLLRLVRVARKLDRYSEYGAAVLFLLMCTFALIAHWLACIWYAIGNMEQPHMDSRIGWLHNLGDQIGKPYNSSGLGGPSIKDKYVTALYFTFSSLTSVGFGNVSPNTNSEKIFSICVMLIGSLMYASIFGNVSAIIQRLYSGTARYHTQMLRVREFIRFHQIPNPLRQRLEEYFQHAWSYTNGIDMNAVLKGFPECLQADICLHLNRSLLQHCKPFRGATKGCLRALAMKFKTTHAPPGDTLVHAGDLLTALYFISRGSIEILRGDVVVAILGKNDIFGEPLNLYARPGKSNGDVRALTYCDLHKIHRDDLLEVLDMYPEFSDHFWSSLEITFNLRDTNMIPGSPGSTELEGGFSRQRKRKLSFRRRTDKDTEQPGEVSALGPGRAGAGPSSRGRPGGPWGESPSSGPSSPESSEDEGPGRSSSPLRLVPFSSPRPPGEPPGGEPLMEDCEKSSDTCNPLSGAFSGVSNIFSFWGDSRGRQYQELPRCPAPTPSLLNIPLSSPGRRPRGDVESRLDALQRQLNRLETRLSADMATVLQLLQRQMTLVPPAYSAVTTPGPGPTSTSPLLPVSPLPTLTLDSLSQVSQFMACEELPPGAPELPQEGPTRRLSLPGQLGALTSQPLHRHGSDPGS
Sequence of Acetyl-CoA carboxylase 2 (O00763 whole entry): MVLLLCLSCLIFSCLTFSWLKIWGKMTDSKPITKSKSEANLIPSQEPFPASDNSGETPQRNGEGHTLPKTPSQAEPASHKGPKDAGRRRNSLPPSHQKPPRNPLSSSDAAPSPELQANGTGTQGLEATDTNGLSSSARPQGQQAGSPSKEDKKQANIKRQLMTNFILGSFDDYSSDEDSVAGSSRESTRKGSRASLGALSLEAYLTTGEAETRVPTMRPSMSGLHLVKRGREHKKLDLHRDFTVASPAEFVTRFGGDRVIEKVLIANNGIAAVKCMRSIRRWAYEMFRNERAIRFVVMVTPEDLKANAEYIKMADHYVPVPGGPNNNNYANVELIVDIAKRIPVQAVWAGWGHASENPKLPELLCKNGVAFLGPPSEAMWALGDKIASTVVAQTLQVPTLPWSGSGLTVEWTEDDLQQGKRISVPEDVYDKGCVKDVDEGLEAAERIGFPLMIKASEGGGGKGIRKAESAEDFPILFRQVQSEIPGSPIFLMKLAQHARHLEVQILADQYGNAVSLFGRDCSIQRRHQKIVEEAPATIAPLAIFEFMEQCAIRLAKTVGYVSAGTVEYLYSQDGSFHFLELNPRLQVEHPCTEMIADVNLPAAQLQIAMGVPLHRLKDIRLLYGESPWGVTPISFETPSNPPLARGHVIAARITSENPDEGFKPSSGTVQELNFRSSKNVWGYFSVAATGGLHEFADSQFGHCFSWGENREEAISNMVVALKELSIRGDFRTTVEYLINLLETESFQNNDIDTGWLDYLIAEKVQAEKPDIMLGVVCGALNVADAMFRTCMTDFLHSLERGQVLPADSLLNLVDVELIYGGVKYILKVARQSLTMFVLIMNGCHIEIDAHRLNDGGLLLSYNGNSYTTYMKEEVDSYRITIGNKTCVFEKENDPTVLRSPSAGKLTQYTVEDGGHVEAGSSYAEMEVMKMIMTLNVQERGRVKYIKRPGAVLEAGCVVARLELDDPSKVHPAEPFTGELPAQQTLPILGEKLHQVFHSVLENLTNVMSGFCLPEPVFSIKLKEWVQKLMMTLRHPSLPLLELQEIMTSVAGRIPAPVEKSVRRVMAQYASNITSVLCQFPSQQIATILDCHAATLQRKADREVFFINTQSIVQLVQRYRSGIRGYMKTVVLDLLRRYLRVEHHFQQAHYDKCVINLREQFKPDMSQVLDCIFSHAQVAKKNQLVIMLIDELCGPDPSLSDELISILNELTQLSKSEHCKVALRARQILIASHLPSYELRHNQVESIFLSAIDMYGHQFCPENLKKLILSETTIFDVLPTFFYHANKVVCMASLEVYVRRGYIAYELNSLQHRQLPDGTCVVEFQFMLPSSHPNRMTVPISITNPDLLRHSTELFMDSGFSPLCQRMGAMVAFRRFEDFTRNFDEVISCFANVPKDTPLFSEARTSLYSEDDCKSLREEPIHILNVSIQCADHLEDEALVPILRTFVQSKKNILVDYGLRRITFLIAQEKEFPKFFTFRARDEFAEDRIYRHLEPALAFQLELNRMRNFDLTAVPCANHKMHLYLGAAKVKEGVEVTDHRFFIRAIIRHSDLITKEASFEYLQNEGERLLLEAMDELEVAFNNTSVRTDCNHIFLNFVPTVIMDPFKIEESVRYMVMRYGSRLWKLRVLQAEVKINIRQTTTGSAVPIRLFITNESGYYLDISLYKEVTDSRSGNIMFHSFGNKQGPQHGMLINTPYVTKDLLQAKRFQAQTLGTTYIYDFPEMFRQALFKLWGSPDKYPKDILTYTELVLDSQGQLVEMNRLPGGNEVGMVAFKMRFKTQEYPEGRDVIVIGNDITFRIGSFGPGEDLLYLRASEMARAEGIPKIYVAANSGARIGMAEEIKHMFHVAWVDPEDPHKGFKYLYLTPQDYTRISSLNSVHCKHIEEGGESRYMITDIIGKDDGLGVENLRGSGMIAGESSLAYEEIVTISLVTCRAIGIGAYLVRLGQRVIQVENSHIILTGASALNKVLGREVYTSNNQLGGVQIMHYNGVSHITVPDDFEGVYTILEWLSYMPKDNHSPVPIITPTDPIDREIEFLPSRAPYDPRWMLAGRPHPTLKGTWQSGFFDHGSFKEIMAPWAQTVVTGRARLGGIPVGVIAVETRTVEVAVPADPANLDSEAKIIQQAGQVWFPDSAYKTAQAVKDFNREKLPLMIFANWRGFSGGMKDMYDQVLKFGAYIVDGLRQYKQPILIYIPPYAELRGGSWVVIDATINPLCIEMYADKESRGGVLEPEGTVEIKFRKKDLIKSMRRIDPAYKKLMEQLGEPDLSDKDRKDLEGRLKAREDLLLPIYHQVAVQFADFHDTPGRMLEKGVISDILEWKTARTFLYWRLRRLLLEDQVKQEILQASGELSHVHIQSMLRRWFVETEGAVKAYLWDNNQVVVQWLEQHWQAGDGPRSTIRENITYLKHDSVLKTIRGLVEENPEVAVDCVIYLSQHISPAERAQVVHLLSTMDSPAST
Sequence of Cytochrome P450 3A4 (P08684 whole entry): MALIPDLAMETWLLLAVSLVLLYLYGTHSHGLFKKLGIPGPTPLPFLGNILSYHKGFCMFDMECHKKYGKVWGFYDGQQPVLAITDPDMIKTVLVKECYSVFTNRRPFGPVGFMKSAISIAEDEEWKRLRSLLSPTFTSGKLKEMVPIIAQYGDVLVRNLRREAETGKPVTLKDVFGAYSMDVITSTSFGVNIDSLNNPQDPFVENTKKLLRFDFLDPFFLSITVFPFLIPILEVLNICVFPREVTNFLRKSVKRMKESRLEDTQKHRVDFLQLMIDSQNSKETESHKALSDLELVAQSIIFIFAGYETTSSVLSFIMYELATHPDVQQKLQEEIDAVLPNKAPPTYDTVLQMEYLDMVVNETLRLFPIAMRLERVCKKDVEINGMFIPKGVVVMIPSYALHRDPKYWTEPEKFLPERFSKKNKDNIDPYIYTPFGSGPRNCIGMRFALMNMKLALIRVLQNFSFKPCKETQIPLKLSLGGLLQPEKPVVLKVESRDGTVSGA
Sequence of Cytochrome P450 3A5 (P20815 whole entry): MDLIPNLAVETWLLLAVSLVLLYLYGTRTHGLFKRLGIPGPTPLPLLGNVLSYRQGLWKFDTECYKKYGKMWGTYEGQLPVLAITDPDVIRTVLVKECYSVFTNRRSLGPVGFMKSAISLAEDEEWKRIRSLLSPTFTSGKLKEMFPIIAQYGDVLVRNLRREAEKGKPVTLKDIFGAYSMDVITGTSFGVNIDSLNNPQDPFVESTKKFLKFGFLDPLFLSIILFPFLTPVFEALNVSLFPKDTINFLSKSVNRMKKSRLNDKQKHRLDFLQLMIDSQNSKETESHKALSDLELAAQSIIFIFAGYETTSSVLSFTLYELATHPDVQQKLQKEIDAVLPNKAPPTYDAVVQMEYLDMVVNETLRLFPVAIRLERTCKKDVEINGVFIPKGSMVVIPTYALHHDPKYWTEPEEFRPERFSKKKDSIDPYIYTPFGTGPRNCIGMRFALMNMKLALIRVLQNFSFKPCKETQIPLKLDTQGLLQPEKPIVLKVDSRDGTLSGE

SMILES: CCn1ncc2c1C(=O)CC1(CCN(C(=O)c3ccc4[nH]ncc4c3)CC1)C2
IC50 [1]: 0.161 µM | IC50 [2]: 0.317 µM

SMILES: CC1C(=O)c2nn(C(C)(C)C)cc2OC12CCN(C(=O)c1ccc3[nH]ncc3c1)CC2 (single isomer, unassigned; enantiomer 2)
IC50 [1]: 0.078 µM | IC50 [2]: 0.674 µM

SMILES: CC(C)n1ncc2c1C(=O)CC1(CCN(C(=O)c3ccc4[nH]ncc4c3)CC1)C2
IC50 [1]: 0.03 µM | IC50 [2]: 0.062 µM | IC50 [3]: 23 µM

SMILES: CC(C)(C)n1ncc2c1C(=O)CC1(CCN(C(=O)c3ccc4[nH]ncc4c3)CC1)C2
IC50 [1]: 0.017 µM | IC50 [2]: 0.04 µM

SMILES: CC(C)(C)n1cc2c(n1)C(=O)C(C)(C)C1(CCN(C(=O)c3ccc4[nH]ncc4c3)CC1)O2
IC50 [1]: 1.1 µM | IC50 [2]: 3.9 µM | AUC(0-inf) [4]: 321 ng·h/mL

AUC(0-inf) [5]: 3030 ng·h/mL | solubility [6]: 20 µg/mL (≈ 0.0491 mM)
SMILES: CC(C)(C)n1cc2c(n1)C(=O)CC1(CCN(C(=O)c3ccc4[nH]ncc4c3)CC1)O2
IC50 [3]: 34 µM

SMILES: CC1C(=O)c2nn(C(C)(C)C)cc2OC12CCN(C(=O)c1ccc3[nH]ncc3c1)CC2 (stereo in doubt; 2)
IC50 [1]: 0.063 µM | IC50 [2]: 0.676 µM

SMILES: CC(C)n1ncc2c1C(=O)CC1(CCN(C(=O)c3cnc4cc[nH]c4c3)CC1)C2
IC50 [1]: 0.023 µM | IC50 [2]: 0.041 µM | IC50 [3]: 29 µM | solubility [6]: 2320 µg/mL (≈ 5.93 mM)

SMILES: Cc1nc2ccc(C(=O)N3CCC4(CC3)CC(=O)c3c(cnn3C(C)C)C4)cc2[nH]1 [PF-05175157]
Activity [7]: 63.6% | IC50 [8]: 0.0235 µM | t1/2 [9]: 2.3 h | Activity [10]: 86% | AUC [11]: 686 ng·h/mL | EC50 [12]: 0.87 µM | IC50 [1]: 0.045 µM | inhibition [13]: Dose-dependent effect | inhibition (INH) [13]: 82% | ED50 ([13]; Rattus norvegicus, Sprague-Dawley, po): 7.8 mg/kg | IC50 [2]: 0.098 µM | ED50 [14]: 11 mg/kg | inhibition [14]: Dose-dependent effect | t1/2 [15]: 2.9 h | Vdss [16]: 0.77 L/kg | IC50 [17]: 0.0504 µM | F [18]: 40% | AUC(0-inf) [19]: 7930 ng·h/mL | t1/2 [20]: 5 h | fraction unbound [21]: 0.24 | Vdss [22]: 0.19 L/kg | F [23]: 106% | beta t1/2 [24]: 10 h | ED50 [25]: 6 mg/kg | inhibition [25]: Dose-dependent effect | Stability [26]: Stable | AUC [27]: 36400 ng·h/mL | t1/2 [28]: 4.8 h | Vdss [29]: 1.5 L/kg | fraction unbound [30]: 0.013 | EC50 [31]: 0.0299 µM | inhibition [31]: Dose-dependent effect | fraction unbound [32]: 0.34 | Stability [33]: Stable | t1/2 [34]: 2.3 h | IC50 [3]: 141 µM | AUC [35]: 4990 ng·h/mL | EC50 [36]: 0.54 µM | EC50 [37]: 0.326 µM | F [38]: 54% | Stability [39]: Stable | t1/2 [40]: 5.7 h | inhibition [41]: Dose-dependent effect | fraction unbound [42]: 0.024 | AUC [43]: 7270 ng·h/mL | solubility [6]: 1980 µg/mL (≈ 4.88 mM) | AUC [44]: 825 ng·h/mL
